In BindingDB's records for doi:10.1021/jm701107h (The Ohio State University, 2008):

Target: T1, Aromatase (Homo sapiens, UniProt P11511)
T1 sequence (P11511 whole entry): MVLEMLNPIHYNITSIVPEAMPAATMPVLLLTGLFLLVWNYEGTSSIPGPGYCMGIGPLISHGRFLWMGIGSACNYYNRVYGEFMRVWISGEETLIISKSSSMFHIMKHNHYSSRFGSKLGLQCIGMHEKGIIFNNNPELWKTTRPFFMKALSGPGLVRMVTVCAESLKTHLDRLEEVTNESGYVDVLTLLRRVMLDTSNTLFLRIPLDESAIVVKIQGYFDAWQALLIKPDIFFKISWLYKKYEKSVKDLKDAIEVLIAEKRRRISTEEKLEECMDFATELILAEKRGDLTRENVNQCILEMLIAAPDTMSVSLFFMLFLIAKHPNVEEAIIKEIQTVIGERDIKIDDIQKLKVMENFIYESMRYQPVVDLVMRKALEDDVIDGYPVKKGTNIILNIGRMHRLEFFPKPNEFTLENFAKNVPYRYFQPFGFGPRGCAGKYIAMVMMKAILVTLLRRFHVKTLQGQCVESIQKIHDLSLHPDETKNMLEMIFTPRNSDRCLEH
Test: Inhibition of aromatase in human SKBR3 cells by tritiated water release assay
Procedure, shortened: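 Subconfluent SK-BR-3 cells were switched to defined DMEM/F12 (human albumin, transferrin, insulin) and treated 24 h at five concentrations in triplicate (0.1% DMSO vehicle). They were then incubated 3 h with 100 nM [1β-3H]-androstenedione. TCA-precipitated medium was chloroform-extracted and charcoal-treated, and 3H2O counted as pmol/h/10^6 cells, normalized by DNA assay. IC50 was taken from sigmoidal dose–response fits.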

IC50 [µM]	Structure (SMILES)
> 25	COc1cc([N+](=O)[O-])ccc1N(C)S(C)(=O)=O [N-methyl-N-(2-methoxy-4-nitrophenyl)methanesulfonamide]
> 25	COc1cc([N+](=O)[O-])ccc1NS(C)(=O)=O [N-(2-methoxy-4-nitrophenyl)methanesulfonamide]
